In the library only some 5.1% were active in any assay of this set; here they are far more common.
NF-kB expr up: activators of NF-kB expression in neurons, primary screen, cell-based, HTS; human neuronal cells, NF-kB reporter expression; active compounds read high; fold change at 12.5 µM; 1.6% of 190,000 active; in the data active = fold change above about 3.3
STAT3 activator: IL-6 driven STAT3 reporter potentiators, primary screen, U3A cells, luciferase, luminescence, MLSCN library. IL-6 STAT3-luciferase reporter; 100% = signal with IL-6 EC80 alone. activation (% of control), % at 5.6 µM. 0.91% of 190,000 active. AID 871, 2007;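 active = activation above the screen-wide mean of compound activation plus 3 SD, cut at about 130% in these data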
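Test system: human U3A cells carrying STAT3-luciferase construct; control set: IL-6-only wells as 100% reference; timing: compound pre-incubation 1 h before IL-6, then 6 h stimulation at 37 °C; also added: IL-6 stimulus at 33 ng/mL final; evaluation: % activation versus median of IL-6-stimulated wells; detection: reporter luminescence signal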
STAT1 act: STAT1 signaling activators, primary screen, cell-based, HTS, luciferase reporter. NIH 3T3 STAT1-luciferase reporter, IFN-gamma, luminescence; 100% = IFN-gamma alone, no compound. activation (% of control), % at 5.5 µM. 2.6% of 200,000 active;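 active = activation above the screen-wide mean activation plus 3 SD, cut at about 130% in these data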
STAT3 inh: IL-6 driven STAT3 reporter inhibitors, primary screen, U3A cells, luciferase, luminescence, MLSCN library; inhibition, % at 5.5 µM; IL-6 STAT3-luciferase reporter; host cell line lacks STAT1; AID 862, 2007; 0.89% of 190,000 active;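 active = inhibition above the mean inhibition across all screened compounds plus 3 SD, cut at about 44% in these data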
APP 5'UTR act: activators of APP 5'UTR luciferase reporter, primary screen, SH-SY5Y cells. SH-SY5Y APP 5'UTR luciferase reporter, luminescence; zero percent = DMSO vehicle wells. activation, % at 2 µM. 1% of 190,000 active. AID 1276, 2008;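 active = activation above a set limit, based on mean plus 3 SD of controls, cut at about 140% in these data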
STAT1 inh: STAT1 signaling inhibitors, primary screen, cell-based, HTS, luciferase reporter; NIH 3T3 STAT1-luciferase reporter, IFN-gamma, luminescence; inhibition, % at 5.5 µM; 0.35% of 200,000 active; AID 920, 2007;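 active = inhibition above a set limit, the mean inhibition across all tested compounds plus 3 SD, cut at about 34% in these data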
STAT1 activ conf: STAT1 signaling activators, confirmation, cell-based, HTS, luciferase reporter | shares compounds with STAT1 act | activation (% of control), % at 5.7 µM | NIH 3T3 STAT1-luciferase reporter, IFN-gamma potentiation, luminescence; 100% = IFN-gamma EC80 alone, no compound | AID 1262, 2008 | 97% of 1,200 active;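 active = activation above a set limit carried over from the earlier primary STAT1 screen, cut at about 140% in these data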
NFkB act: NF-kB reporter activators, TNF-alpha stimulated, counter-screen for STAT1 activator project, cell-based, HEK293T, luciferase luminescence | shares compounds with STAT1 act | 100% = TNF-alpha with vehicle only | activation (% of control), % at 5.7 µM | 43% of 1,200 active | AID 1306, 2008;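 active = activation above the mean of solvent-only control wells plus 3 SD, set per campaign, cut at about 130% in these data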;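 also: TNF-alpha given at a submaximal dose yielding about 80% of full reporter signal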
STAT3 act 2: STAT3 reporter activation by STAT1 hits, confirmation, counter-screen for STAT1 activator project, U3A cells, luciferase, luminescence; shares compounds with STAT1 act; IL-6; cells lack STAT1; 100 = IL-6 alone, no compound effect; activation (% of control), % at 5.7 µM; 46% of 1,200 active; AID 1316, 2008;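 active = activation above the solvent-only control well mean plus 3 SD, set per plate batch, cut at about 110% in these data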;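 also: higher means more STAT3 reporter activation so hits are non-selective activators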
Of the large screens only hits and unclear results are named; the others gave an inactive call (follow-up assays come after a bar, where shown).

N#C/C(=N/Nc1ccc([N+](=O)[O-])cc1)C(=N)N1CCCCC1	NF-kB expr up 8.1, STAT1 act 174, APP 5'UTR act 174 | STAT1 activ conf 249 | NFkB act 143 | STAT3 act 2 122
CCC(C)(C)NC(=S)Nc1ccc(-c2nc3ccc(C)cc3s2)cc1	STAT1 act 177, APP 5'UTR act 173 | STAT1 activ conf 200 | NFkB act inactive | STAT3 act 2 inactive
Cc1ccc(C)c(N2C(=O)c3cc(N4CCOCC4)c([N+](=O)[O-])cc3C2=O)c1	none
Cc1nonc1C1CCCN1C(=O)c1cc(COc2ccc(F)cc2F)on1 (stereo unspecified)	STAT1 act 168 | STAT1 activ conf 183 | NFkB act 137 | STAT3 act 2 inactive
N#C/C(=N\Nc1ccc(Cl)cc1)C(=N)N1CCCCCC1	STAT1 act 158, APP 5'UTR act 236 | STAT1 activ conf 305 | NFkB act 135 | STAT3 act 2 116
S=c1[nH]nc(C2CCCCC2)o1	none
CCN(CC)c1ccc(/C=N\NC(N)=O)cc1	none
O=C1C(C=Nc2ccccc2)=C(O)c2ccccc21	STAT1 act 162.7 | STAT1 activ conf 243.6 | NFkB act inactive | STAT3 act 2 125.5
Cc1cc(C)cc(NC(=O)c2c(C)nc3ccccn23)c1	none
O=C(N/N=C/c1ccc(Cl)cc1Cl)c1cccc(F)c1	STAT1 act 160 | STAT1 activ conf 212 | NFkB act 142 | STAT3 act 2 inactive
O=[N+]([O-])c1ccc(-c2nc(=S)c3c(o2)CCCC3)cc1	none
COc1cc(/C=C(\C#N)c2nc3ccccc3[nH]2)ccc1OC(=O)c1ccco1	none
CCOC(=O)C1CCCN(C(=O)/C=C/c2ccc(Cl)cc2)C1 (stereo unspecified)	none
CN1CCN(c2ccc(NC(=O)c3ccccc3Br)cc2)CC1	none
CCOC(=O)c1ccc(NC(=O)CN2C(=O)NC3(CCCCCC3)C2=O)cc1	none
CS(=O)(=O)N1CCN(c2ccc(NC(=O)c3ccc([N+](=O)[O-])o3)cc2)CC1	STAT1 act 160 | STAT1 activ conf inactive | NFkB act inactive | STAT3 act 2 inactive
O=C(c1nn(Cc2ccccc2)c(=O)c2ccccc12)N1CCN(C/C=C/c2ccccc2)CC1	none
c1ccc(OCCSc2nnnn2-c2ccccc2)cc1	NF-kB expr up 6.5, STAT1 act 160.2, APP 5'UTR act 170.5 | STAT1 activ conf 203.6 | NFkB act inactive | STAT3 act 2 116.6
COc1ccccc1C(=O)COC(=O)c1ccc(N(C)C)cc1	STAT1 act 174, APP 5'UTR act 142 | STAT1 activ conf 175 | NFkB act 134 | STAT3 act 2 132
Cc1cccc(Nc2nc3c(s2)CCCC3)c1	NF-kB expr up 6.6, STAT1 act 164 | STAT1 activ conf 208 | NFkB act 146 | STAT3 act 2 inactive
Cc1cccc(Oc2ccc(N)cc2)c1	none
CN(C)C(=S)Nc1nc2ccccc2s1	NF-kB expr up 9.1, STAT1 act 165 | STAT1 activ conf 170 | NFkB act 138 | STAT3 act 2 inactive
COC(=O)c1ccc(CN2CCN(CCc3ccccc3)C(CCO)C2)cc1 (stereo unspecified)	none
Cc1cc(C2=NNC(=NC3CCCCC3)SC2)c(C)n1-c1c(C)n(C)n(-c2ccccc2)c1=O	none
Cn1ccc2c([N+](=O)[O-])cccc2c1=O	none
CN(Cc1nc(Cc2cccc(C(F)(F)F)c2)no1)C1CC(C)(C)NC(C)(C)C1	none
Cc1ccc(/C=C/C(=O)N2CCCC(C)C2)cc1 (stereo unspecified)	NF-kB expr up 4.5, STAT1 act 168 | STAT1 activ conf 193 | NFkB act inactive | STAT3 act 2 inactive
CCOC(=O)/C(C#N)=C/c1cc(C)n(-c2ccccc2)c1C	STAT1 act 165, APP 5'UTR act 153 | STAT1 activ conf 255 | NFkB act inactive | STAT3 act 2 inactive
O=C(Nc1ccc2c(c1)OCO2)c1c(F)c(F)c(F)c(F)c1F	none
Cc1ccccc1/C(N)=N/OC(=O)c1ccc(F)cc1	STAT1 act 183 (no result: NF-kB expr up) | STAT1 activ conf 174 | NFkB act 135 | STAT3 act 2 inactive
Cc1cc(C(=O)Nc2sc3c(c2C#N)CCC(C)C3)cs1 (stereo unspecified)	STAT1 act 152.4 | STAT1 activ conf 198.7 | NFkB act 141.2 | STAT3 act 2 114.4
O=C(Nc1cccc(Cl)c1)Nc1ccc2c(c1)OCO2	none
O=C(C1=C(O)C(=O)N(CCc2ccccc2)C1c1cccs1)c1ccco1 (stereo unspecified)	none
COc1cc(OC)nc(-n2ncc(Br)c(Br)c2=O)n1	STAT1 act 240 | STAT1 activ conf 273 | NFkB act inactive | STAT3 act 2 inactive
COCCn1c(=NC(=O)/C=C/c2ccccc2)sc2cc(NC(C)=O)ccc21	none
CC1(c2ccc(Cl)c(Cl)c2)NC(=S)N2C1NC(=S)N2c1ccccc1 (stereo unspecified)	none
O=C(NCCc1cccs1)c1ccc(Cl)c(Cl)c1	NF-kB expr up 3.77, STAT1 act 159.4 | STAT1 activ conf 163.7 | NFkB act inactive | STAT3 act 2 inactive
Cn1ccnc1SCC(=O)N1CCN(S(=O)(=O)c2ccccc2)CC1	none
CCCn1nnc(NC(=O)c2ccc3ccccc3c2)n1	STAT1 act 154 | STAT1 activ conf inactive | NFkB act inactive | STAT3 act 2 inactive
Cc1nn(C)c(C)c1CNC(=O)Nc1ccc2c(c1)OCO2	none
Cc1ccc2nc(NC(=O)COC(=O)c3ccco3)sc2c1	none
